ChEMBL document CHEMBL1140038, “Synthesis and evaluation of indolinyl- and indolylphenylacetylenes as PET imaging agents for beta-amyloid plaques” (Bioorg Med Chem Lett, 2008)
Activity calls are given as the source filed them. The rule behind the calls is not given here.

Columns and labels:
[1] = molecular target: T1, Amyloid-beta precursor protein (Homo sapiens, UniProt P05067); experiment: Binding affinity to beta-amyloid in gray matter of AD patent brain; type: tissue-based; conditions: tested as the 18F-labelled form
T1 sequence (P05067 whole entry): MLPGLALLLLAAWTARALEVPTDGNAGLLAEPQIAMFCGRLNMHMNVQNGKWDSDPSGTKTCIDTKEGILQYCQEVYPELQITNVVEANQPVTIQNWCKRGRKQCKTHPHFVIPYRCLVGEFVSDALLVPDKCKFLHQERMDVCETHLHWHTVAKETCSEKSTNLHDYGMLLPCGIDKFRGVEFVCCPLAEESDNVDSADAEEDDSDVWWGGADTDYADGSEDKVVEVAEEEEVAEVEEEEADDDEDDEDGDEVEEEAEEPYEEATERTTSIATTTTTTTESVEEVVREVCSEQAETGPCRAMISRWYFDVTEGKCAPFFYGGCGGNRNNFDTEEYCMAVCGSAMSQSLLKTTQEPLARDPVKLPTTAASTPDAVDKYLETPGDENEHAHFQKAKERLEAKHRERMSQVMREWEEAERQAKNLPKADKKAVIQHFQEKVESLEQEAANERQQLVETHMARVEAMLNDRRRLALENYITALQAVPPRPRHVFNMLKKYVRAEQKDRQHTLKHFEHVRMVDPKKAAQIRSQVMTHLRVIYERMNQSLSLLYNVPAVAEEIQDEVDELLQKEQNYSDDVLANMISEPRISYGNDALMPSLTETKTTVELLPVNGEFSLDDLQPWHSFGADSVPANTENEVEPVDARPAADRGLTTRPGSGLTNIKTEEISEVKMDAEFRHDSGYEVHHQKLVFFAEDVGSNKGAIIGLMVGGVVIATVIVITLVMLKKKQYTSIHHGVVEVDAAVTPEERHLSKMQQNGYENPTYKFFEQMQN

[2] = molecular target: T1, Amyloid-beta precursor protein; experiment: Displacement of [125I]IMPY from beta-amyloid plaques in AD patient brain
In short: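 Competition binding against the radioligand [125I]IMPY (6-iodo-2-(4'-dimethylamino-)phenylimidazo[1,2-a]pyridine). Tissue: homogenates of postmortem AD brain. Reported as Ki.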

[3] = Drug level in mouse brain after 2 mins; type: ADME, tissue-based; conditions: read-out: Drug uptake
In short: (§1)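 [18F]-labelled ligands, HPLC-purified to >97% radiochemical purity, given by injection to normal mice. Brain radioactivity measured at 2 min, 2 h and 3 h after injection. Expressed as % injected dose per gram of tissue.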

[4] = Partition coefficient, log P of the compound; type: physicochemical; conditions: octanol/water
In short: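 Partition coefficient measured for the HPLC-purified [18F]-radiolabelled ligands at pH 7.4. Reported as log P.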

[5] = Drug level in mouse brain after 2 hrs; type: ADME, tissue-based; conditions: read-out: Drug uptake; in short: as §1
[6] = Drug level in mouse brain after 3 hrs; type: ADME, tissue-based; conditions: read-out: Drug uptake; in short: as §1

Activity [1] | Ki [2] [nM] | tissue uptake at 2 min [3] [%ID/g] | logP [4] | tissue uptake at 2 h [5] [%ID/g] | tissue uptake at 3 h [6] [%ID/g] | Compound
Active | 4 | – | – | – | – | FCCOCCOCCOc1ccc(C#Cc2ccc3c(c2)CCN3)cc1
Active | 1.5 | – | – | – | – | FCCOCCOCCOc1ccc(C#Cc2ccc3[nH]ccc3c2)cc1
– | – | 4.5 | 2.95 | 1.71 | – | [18F]CCOCCOCCOc1ccc(C#Cc2ccc3c(c2)CCN3)cc1
– | – | 2.43 | 2.56 | – | 2.1 | [18F]CCOCCOCCOc1ccc(C#Cc2ccc3[nH]ccc3c2)cc1
